Only some compounds are listed: those with a hit (about 3.7% of all), similar ones and a draw of the others.
AHR activator: activators of human aryl hydrocarbon receptor. activation, % at 5 µM. P35869. AHR-responsive luciferase reporter cells, luminescence. 320,000 tested, 2.5% active; in the data active = activation above about 47%
JMJD2C inh: inhibitors of human GASC-1 (JMJD2C) demethylase; 330,000 tested, 0.069% active; inhibition, % at 2.35 µM; GST-JMJD2C(1-420) H3K9me3 demethylation, DELFIA europium;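 active = more than half of a compound's replicate wells show inhibition beyond 50%, single wells judged on their own value; inconclusive = some, but no more than half, of replicates pass 50% inhibition; inactive = no replicate passes 50% inhibition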;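 also: signal counts dimethyl H3K9 product captured on neutravidin plate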
FXN GAA850 act: frataxin GAA850 promoter activation; HEK293 lucGAA850 FXN promoter luciferase reporter, 24 h; percent of 10 µM SAHA response; activation, % at 6 µM; 360,000 tested, 0.56% active; AID 540364;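 active = activation above the average of all compounds screened plus 3 SD, cutoff fixed separately per campaign, cut at about 7.5% in these data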
SR-BI uptake up: SR-BI HDL lipid transfer activation | CHO ldlA[mSR-BI] cells, DiI-HDL uptake fluorescence, 3 h; 100 = double the neutral-control signal | activation, % at 12.5 µM | 320,000 tested, 0.096% active;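 active = mean replicate activation of at least 60% and every replicate at or above 60%; inconclusive = mean or all-replicate condition met, but not both; inactive = mean below 60% and not all replicates reaching 60%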
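Test system: SR-BI-overexpressing, LDLR-lacking CHO cells; Medium: Ham's F12 with 0.5% BSA, HEPES 25 mM, pH 7.4; Schedule: 3 h, 37 °C; Technique: bottom-read fluorescence, 550/595 nm.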
SR-BI DiI inh: inhibitors of mouse SR-BI mediated HDL lipid uptake; 320,000 tested, 0.96% active; ldlA[mSR-BI] CHO cells, DiI-HDL uptake fluorescence, 3 h; Q61009; inhibition, % at 12.5 µM; AID 488896;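 active = mean replicate inhibition of at least 70% and a set share of replicates each scoring 70 or more; inconclusive = meets just one of the two criteria; inactive = fails both criteria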
Numbers stand for hits.

`C=CCn1c(SCC(=O)NC2CCCC2)nc2c([nH]c3ccccc32)c1=O` gave AHR activator 63, JMJD2C inh inactive, FXN GAA850 act inactive, SR-BI uptake up inactive and SR-BI DiI inh inactive.
For Cc1c(/C=N/NC(=O)c2cccnc2)c2ccccn2c1C(=O)c1ccc(F)cc1 the results were AHR activator 73 and JMJD2C inh inactive.
For CCOC(=O)c1c(NC(=O)CSc2c[nH]c3ccccc23)sc2c1CCCC2 the results were AHR activator inactive, JMJD2C inh inactive, FXN GAA850 act inactive, SR-BI uptake up inactive and SR-BI DiI inh inactive.
Screening CC1CCN(C(=O)Cn2cnc3c(cnn3C(C)(C)C)c2=O)CC1 returned AHR activator inactive, JMJD2C inh inactive, FXN GAA850 act inactive, SR-BI uptake up inactive and SR-BI DiI inh inactive.
For CN(C(=O)c1cccc(NC(=O)Cc2cccc(NC(=O)C3CCCN(C(=O)C4CCCCC4)C3)c2)c1)C1CC1 (stereo not drawn) the results were FXN GAA850 act inactive, SR-BI uptake up inactive and SR-BI DiI inh inactive.
`COc1ccc(OC)c(/C=N/Nc2nncn2/N=C/c2cc(OC)ccc2OC)c1` gave AHR activator 51, JMJD2C inh inactive, FXN GAA850 act inactive, SR-BI uptake up inactive and SR-BI DiI inh inactive.
`c1ccc2c(N3CCOCC3)nc(-c3ccncc3)nc2c1` gave AHR activator inactive, JMJD2C inh inactive, FXN GAA850 act inactive, SR-BI uptake up inactive and SR-BI DiI inh inactive.
For NC(=S)N=Nc1c(O)[nH]c2c(Br)cc(Br)cc12 the results were AHR activator 63.4, JMJD2C inh inactive, FXN GAA850 act inactive, SR-BI uptake up inactive and SR-BI DiI inh inactive.
`CCCC(=O)Nc1ccc2oc(-c3ccncc3)nc2c1` gave AHR activator inactive, JMJD2C inh inactive, FXN GAA850 act inactive, SR-BI uptake up inactive and SR-BI DiI inh inactive.
For Clc1ccc(-c2nc3n(n2)Cc2ccccc2-3)cc1 the results were AHR activator 74, JMJD2C inh inactive, FXN GAA850 act inactive, SR-BI uptake up inactive and SR-BI DiI inh inactive.
Screening Cc1ccc(NC2=C(NCCO)C(=O)c3ccccc3C2=O)cc1 returned AHR activator 65.4, JMJD2C inh inactive, FXN GAA850 act inactive, SR-BI uptake up inactive and SR-BI DiI inh inactive.
CN(C)c1ccc(NC(=O)CSc2nnc(-c3cnccn3)n2C)cc1 was read as AHR activator 51.0, JMJD2C inh inactive, FXN GAA850 act inactive, SR-BI uptake up inactive and SR-BI DiI inh inactive.
Screening c1cc(-c2ccc(N3CCOCC3)cc2)n2ccnc2c1 returned FXN GAA850 act inactive.
Screening COCCn1c(SCC(=O)Nc2cc(C)on2)nc2c([nH]c3ccccc32)c1=O returned FXN GAA850 act inactive.
Screening N#CCSc1nc(-c2ccccc2)cs1 returned AHR activator inactive, JMJD2C inh inactive, FXN GAA850 act inactive, SR-BI uptake up inactive and SR-BI DiI inh inactive.
`CCOC(=O)C1=C(C)N=C2SCCC(=O)N2[C@@H]1c1cccs1` gave AHR activator inactive, JMJD2C inh inactive, FXN GAA850 act inactive, SR-BI uptake up 292 and SR-BI DiI inh inactive.
Screening CCCOC1CCCN(C(=O)c2cc(COc3ccc(-n4cncn4)cc3)on2)C1 (stereo not drawn) returned AHR activator inactive, JMJD2C inh inactive, FXN GAA850 act inactive, SR-BI uptake up inactive and SR-BI DiI inh inactive.
`CCC(=O)Nc1cc2nn(-c3ccccc3)nc2cc1Cl` gave AHR activator 51, JMJD2C inh inactive, FXN GAA850 act inactive, SR-BI uptake up inactive and SR-BI DiI inh inactive.
For O=C(N/N=C1\CC2CC=CC12)c1ccc(COc2ccccc2)cc1 (stereo not drawn) the results were AHR activator inactive, JMJD2C inh inactive, FXN GAA850 act inactive, SR-BI uptake up inactive and SR-BI DiI inh inactive.
Screening CC(C)=CCc1c(O)cc2c(=O)c3ccc(O)cc3oc2c1O returned AHR activator 62, JMJD2C inh inactive, FXN GAA850 act inactive, SR-BI uptake up inactive and SR-BI DiI inh inactive.
